Source: PubChem (several laboratories)
Most compounds without a hit are left out; they make up all but 12% or so of the library.
WT yeast gro inh: growth inhibition of WT strain, primary screen, mitochondrial fusion inhibitor project, WT and mutant strains, chemical genetic; mitochondrial fusion phenotypic screen; inhibition, % at 10 µM; 190,000 tested, 2.1% active; AID 1362, 2008; in the data active = inhibition above about 58%; tested in S. cerevisiae
Diaphorase act: compounds boosting diaphorase resazurin reduction – biochemical, uHTS, resorufin fluorescence, counter-screen for diaphorase-coupled primary assays, primary screen. activation factor at 20 µM. Diaphorase/resazurin coupled assay, 16 min; stronger effect = higher value; 1 = vehicle wells, 0 = NADH-free wells. AID 1229, 2008. 190,000 tested, 0.005% active;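 active = diaphorase activity raised at least twofold by the compound at 20 µM; inactive = activation factor below 2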
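Test system: Clostridium kluyveri diaphorase, purified enzyme; input: enzyme 0.07 U/mL final; buffer or medium: 50 mM HEPES pH 7.4 with 4.542 mM MgCl2, 0.005% Tween 20; also added: 0.114 mM NADH and 0.1 mM resazurin, final amounts; schedule: 16 min enzyme reaction, ambient temperature; technique: fluorescence of resorufin, 544 nm excitation, 590 nm emission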
KCC2 mod: KCC2 cotransporter modulators, thallium flux, primary screen, cell-based, HEK293 KCC2, FluoZin-2 fluorescence, MLSMR; Solute carrier family 12 member 5 (Homo sapiens), Q9H2X9; KCC2 cells, thallium flux FluoZin-2 fluorescence; B-score of Tl+ flux slope (higher = more flux/activation; lower = inhibition) at 10 µM; 190,000 tested, 2.2% active; AID 1456, 2008;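 active = thallium flux slope and its plate-corrected score both differing from the plate sample mean at a set confidence after two filtering rounds, in either direction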;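 also: slope of fluorescence scaled to starting intensity during 10 to 20 s after thallium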
L major viab: Leishmania major promastigote growth inhibition, primary screen. Leishmania major promastigotes, resazurin fluorescence viability. AID 1063, 2008. inhibition, % at 10 µM. 200,000 tested, 9% active; in the data active = inhibition above about 50%;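 also: promastigotes grown with compound for 44 hours at 28 °C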
ROMK primary: ROMK potassium channel modulators, primary screen, cell-based, thallium flux, MLSMR library; ATP-sensitive inward rectifier potassium channel 1 (Homo sapiens), P48048; Tet-inducible ROMK, thallium flux fluorescence; actives lie on both sides; B-score at 10 µM; 130,000 tested, 2% active; AID 1918, 2009;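 active = signal ratio slope over the read window, or its plate-corrected B-score, at least 3 SD from the plate mean, either direction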;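 also: B-score of the F/F0 ratio slope over 7 to 12 s after thallium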
Diaphorase inh: diaphorase inhibitors and chemical oxidizers, primary screen, counter-screen for diaphorase-coupled primary assays, biochemical, uHTS, resorufin fluorescence. diaphorase resazurin-to-resorufin fluorescence, NADH, 16 min; bacterial (C. kluyveri) enzyme, not human. inhibition, % at 20 µM. 190,000 tested, 0.69% active. AID 1217, 2008;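 active = primary screen inhibition at 20 µM above a set limit, cut at about 50% in these data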;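 also: plate controls were DMSO with full reaction for no effect and wells lacking NADH for full effect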
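Test system: Clostridium kluyveri diaphorase enzyme / Quantity: diaphorase at 0.14 U/mL in enzyme working solution / Incubation: 16-min room-temperature incubation before reading / Benchmarks: NADH-free wells as positive control, DMSO-only neutral wells / Signal: resorufin fluorescence 544/590 nm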
Active calls of the source: *; x = not tested or not shown.

SMILES	WT yeast gro inh	Diaphorase act	KCC2 mod	L major viab	ROMK primary	Diaphorase inh
COCCNC(=O)/C(C#N)=C/c1ccc(OCC(=O)NC2CCCCC2)cc1	-13.6	0.9	0.738	7.1	-1.34	7.8
C=CCOC(=O)C1=C[C@@H](c2ccc3c(c2)OCO3)C[C@@H](OCc2ccc(CO)cc2)O1	21.2	0.6	-0.284	8.6	x	39.3
CNc1nc(-c2ccccc2)cc(C)c1S(C)(=O)=O	2.9	1	-0.992	-1.7	0.152	2.4
O=C(NCc1cccnc1)c1ccc(CN2CCc3ccccc3C2)cc1	-0.7	1	x	63.0*	-1.08	1.5
Cc1noc(C)c1COc1cccc(C(=O)NCc2cccc(Cl)c2)c1	38.4	0.9	-0.873	73.0*	x	14.3
COc1ccc(-n2c(COc3cccc4ccccc34)nnc2SCC#N)cc1	48.5	0.8	-1.87	55.3*	-1.6	23.8
Cn1cc(CN2C[C@]3(C)C[C@H]2CC(C)(C)C3)c(-c2ccc3c(c2)OCCO3)n1	1.7	0.9	-0.055	3.6	-0.899	14.8
Cc1nn(C(=O)C2CC2)c(C)c1Sc1ccc(Cl)cc1	79.5*	0.9	-0.00621	-5.7	x	13.8
O=C(N/N=C/c1ccc(-c2ccc(S(=O)(=O)Nc3ncccn3)cc2)o1)c1cc2ccccc2cc1O	-5.0	0.6	-0.717	73.3*	-0.00983	41.2
Cc1[nH]c2ccccc2c1/C=N/NC(=O)c1cc(C(C)C)[nH]n1	x	x	-2.97	x	0.378	x
CCN(CC)CCNc1ccc(CO)c2sc3ccccc3c(=O)c12	18.8	0.7	-0.121	99.8*	x	25.8
Cc1nn(C)c(C)c1S(=O)(=O)N1CCCC(C(=O)NCCc2ccc(Cl)cc2)C1 (stereo not drawn)	-4.5	0.8	-0.798	-9.9	x	16.5
O=S(=O)(c1ccc2ccccc2c1)N1CCC(c2nc(-c3ccncc3)no2)CC1	2.4	0.4	0.0258	1.3	x	57.1*
CC(=O)Cn1ncc(Br)c(Br)c1=O	5.9	1	-1.48	71.2*	1.03	3.2
CCc1oc2ccccc2c1C(=O)CCN1CCCCC1	11.9	0.9	0.182	73.6*	x	9.1
Cn1c(=O)c2c(nc(N3CCCCCC3)n2Cc2cccc3ccccc23)n(C)c1=O	80.8*	0.7	-1.37	34.5	-1.83	29.5
Cc1cc(NC(=O)CN2CCCCC2C)no1 (stereo not drawn)	14.6	0.9	0.868	-3.1	x	8.7
CC(C)NC(=O)CN1CCC(O)(c2ccccc2)CC1	7.7	1.1	0.366	32.6	0.212	-12.9
O=C(CS(=O)(=O)Cc1ccccc1)Nc1ccc(Cl)cn1	0.5	1	-0.444	8.6	0.355	1.0
BrC(=C\c1ccccc1)/C=N/Nc1nc(N2CCOCC2)nc(N2CCOCC2)n1	15.8	0.9	1.05	86.0*	-0.299	13.1
O=C(O)CCC(NC(=S)Nc1ccccc1)C(=O)O (stereo not drawn)	x	x	-0.347	x	x	x
Cc1noc(C)c1COc1cccc(C(=O)Nc2ccc(C#N)cc2)c1	26.4	0.9	-0.149	82.8*	x	10.9
CC(=O)c1ccc(NC(=O)COC(=O)c2c3c(nc4ccccc24)/C(=C\c2cccs2)CCC3)cc1	-7.2	0.7	0.311	97.2*	x	31.5
Nc1ccccc1NC1CCCCC1	32.0	0.2	1.16	53.7*	-0.0129	82.3*
Cc1ccc(C(C(=O)NC2CCCC2)N(Cc2ccco2)C(=O)CCC(=O)Nc2cc(C)on2)cc1 (stereo not drawn)	-20.1	1	-0.0421	82.5*	x	2.9
SMILES	WT yeast gro inh	Diaphorase act	KCC2 mod	L major viab	ROMK primary	Diaphorase inh
COc1ccc(-c2cc(-c3ccccc3O)[nH]n2)cc1OC	36.2	0.8	0.209	39.9	x	17.8
COP(=O)(OC)c1nc(-c2ccccc2)oc1N1CCOCC1	11.4	0.9	0.0382	51.1*	0.174	6.8
Cn1cnc([N+](=O)[O-])c1Oc1ccc2ccccc2c1	17.0	0.8	-0.998	81.0*	-0.486	23.8
O=C1CCCC2=C1C(O)(C(F)(F)F)C(=O)N2Cc1ccccc1 (stereo not drawn)	-3.2	0.9	0.0767	60.6*	x	8.3
CC(=O)C1=C(C)NC(SCC(=O)c2cc(Cl)ccc2Cl)=C(C#N)C1c1ccco1 (stereo not drawn)	x	0.6	x	39.0	-0.0906	44.8
CCCOc1ccc(/C=N/NC(=O)C2CCCN2S(=O)(=O)c2ccc(Cl)cc2)cc1 (stereo not drawn)	-4.2	0.8	-0.725	59.4*	0.246	22.9
O=C(c1ccc(Cn2c(=O)[nH]c3ccsc3c2=O)cc1)N1CCN(c2ccccc2)CC1	-4.9	1	-0.0153	7.6	-0.788	2.8
CCOC(=O)N1CCC(N2CCN(Cc3ccc(F)c(F)c3)C(CCO)C2)CC1 (stereo not drawn)	2.5	x	-0.999	84.0*	0.0683	x
CCn1c2ccccc2c2nnc(SCC(=O)NC3CCS(=O)(=O)C3)nc21 (stereo not drawn)	2.7	0.8	-1.04	1.5	-0.686	18.1
O=C1N=C(N2CCCC2C(=O)O)S/C1=C\c1ccco1 (stereo not drawn)	4.1	0.7	-0.116	-4.1	-0.43	28.2
CCCN(CCC)CCCNS(=O)(=O)c1cc(Br)cc2c1N(C(C)=O)CC2	7.7	0.9	0.209	87.1*	-0.252	14.7
CCNC(=O)C(C)Sc1ccc(Cl)cc1 (stereo not drawn)	-3.5	1	1.36	-8.6	0.667	1.5
CCN(CC)C(=O)/C(=C/c1cccc([N+](=O)[O-])c1)NC(=O)c1ccco1	-10.0	0.9	0.22	0.1	-0.487	6.9
Cc1cc(C)c2sc(N(CCCN(C)C)C(=O)c3ccc(Br)s3)nc2c1	94.3*	1.1	0.126	54.5*	-0.671	-11.5
Cc1occc1C(=O)N/N=C/C1=C(N2CCOCC2)C(=C\c2ccc(Cl)cc2)/CC1	-11.6	0.9	-0.455	-2.6	x	5.7
COCCn1c(C)cc(C2=NNC(=Nc3ccc(Cl)cc3Cl)SC2)c1C	42.9	0.8	0.496	4.2	x	17.3
CCCNC(=O)CSc1nnc(C)s1	3.9	1	0.713	-3.1	0.179	3.7
Cc1ccccc1COC(=O)c1nn(-c2ccccc2)nc1N	61.6*	0.8	-0.0367	11.9	x	21.6
CCOc1ccccc1C1CC(=O)NC(SCC(=O)Nc2nccs2)=C1C#N (stereo not drawn)	-9.1	1.1	0.151	6.6	-0.0377	-8.8
CN1CCN(C2=Cc3ccccc3Sc3cc(F)c(F)cc32)CC1	94.5	1	-0.205	100.5*	0.664	4.5
CC(C)=CCC/C(C)=C/C=N/NC(=O)c1ccccc1[N+](=O)[O-]	4.7	0.9	-0.119	94.4*	0.0317	7.9
O=S(=O)(Nc1ccc(S(=O)(=O)Nc2ccccc2)cc1)c1ccccc1	-1.6	0.9	-0.203	-0.5	x	11.8
CCCCC(=O)Nc1cc(OC)c(NC(=O)C2CCCCC2)cc1OC	10.5	0.9	-0.409	1.8	x	10.2
O=C(COC(=O)C(c1ccccc1)c1ccccc1)NCc1ccco1	9.5	1	-0.297	-5.4	-1.75	-1.1
